Data on 36 sequences can be found in the array DNA melting data of Ke et al. (doi:10.1101/2024.01.08.574731).

A short description of series [1]: folding enthalpy; higher = less favourable; fluorescence melt of hairpins on a sequencing array, two-state fit. The note with it: sodium 0.088 M. The essentials: (§1)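 To match UV melts, fitted temperatures were raised by 9.35 °C. These fits were bootstrapped two-state models that gave melting temperature and folding enthalpy, combined by inverse variance over four replicates. The input was normalised Cy3 fluorescence of library hairpins with annealed Cy3 and quencher oligos on a sequenced MiSeq flow cell, imaged in 50 mM Na-HEPES pH 8.0, 25 mM NaCl in 2.5 °C steps up to 60 °C.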

Series [2] can be described thus: melting temperature; fluorescence melt of hairpins on a sequencing array, two-state fit, raised by 9.35 °C to match UV melts. The note with it: sodium 0.088 M. The method in brief:
as §1

As to GTGGACGAAAGTCATCAC ((((((....)))..))), the folding enthalpy in series [1] is -13.1 kcal/mol. In series [2], the Tm came to 36.3 °C.
For GTGGACGAAAGTCCTCAC ((((((....)))..))) the same measures were -9.72 kcal/mol and 38 °C.
For GTGGACGAAAGTCTCAC ((((((....))).))) the same measures were -20.1 kcal/mol and 46.6 °C.
For GTGGACGCGAAAGCGCAC (((..(((....)))))) the same measures were -15.4 kcal/mol and 47.8 °C.
For the sequence GTGGACGGAAACATCCAC (((((.(....).))))), the folding enthalpy in series [1] is -31.8 kcal/mol. Also, in series [2], the Tm is 43.6 °C.
For GTGGAGACGAAAGTCCAC (((..(((....)))))) the same measures were -22.8 kcal/mol and 47.6 °C.
Regarding GTGGAGCGAAAGCTCAC (((.(((....)))))), the folding enthalpy in series [1] is -12.1 kcal/mol. For the same sequence, the Tm in series [2] came out at 52.1 °C.
For GTGGAGGGAAACCCCCAC ((((.((....)).)))) the same measures were -30.6 kcal/mol and 48.8 °C.
For GTGGAGGGAAACCTCCAC (((((((....))))))) the same measures were -40.9 kcal/mol and 66.5 °C.
For GTGGAGGGAAACCTTCAC (((.(((....))).))) the same measures were -31.9 kcal/mol and 47.3 °C.
For the sequence GTGGATCGAAAGATACAC (((.(((....))).))), the folding enthalpy in series [1] is -44.2 kcal/mol. In addition, the Tm in series [2] was 55.9 °C.
For GTGGATCGAAAGATCAC (((.(((....)))))) the same measures were -13.3 kcal/mol and 48.8 °C.
For GTGGATGGAAACATCCGC (.(((((....))))).) the same measures were -28 kcal/mol and 56.1 °C.
As for GTGGATGGAAACATTCAC (((.(((....))).))), the folding enthalpy in series [1] is -45.5 kcal/mol. Besides, the Tm in series [2] was 46.6 °C.
For GTGGATGGAAACATTCGC (.(.(((....))).).) the same measures were -28.4 kcal/mol and 34.9 °C.
For GTGGATGGAAACGTCCAC (((((.(....).))))) the same measures were -47.6 kcal/mol and 53 °C.
For the sequence GTGGATTCGAAAGAACAC (((..(((....)))))), the folding enthalpy in series [1] is -17.4 kcal/mol. Also, the Tm in series [2] was 32 °C.
For GTGGCAGCGAAAGCTCAC (((..(((....)))))) the same measures were -12.4 kcal/mol and 43.7 °C.
Take GTGGCCGAAAGGCACAC ((((((....))).))): the folding enthalpy in series [1] was -15.1 kcal/mol. Besides, the Tm in series [2] stood at 63.1 °C.
For GTGGCCGAAAGGCGCCAC ((((((....)))..))) the same measures were -13.7 kcal/mol and 49 °C.
For GTGGCCGAAAGGCTTCAC ((((((....)))..))) the same measures were -12.4 kcal/mol and 33.6 °C.
For GTGGCCGCGAAAGCGCAC (((..(((....)))))) the same measures were -9.11 kcal/mol and 48.4 °C.
In the case of GTGGCCGGAAACGACCAC ((((.((....)).)))), the folding enthalpy in series [1] is -40.3 kcal/mol. Moreover, in series [2], the Tm worked out at 56.5 °C.
Take GTGGCGGCGAAAGCCCAC (((..(((....)))))): the folding enthalpy in series [1] was -15 kcal/mol. Besides, the Tm in series [2] is 54 °C.
Turning to GTGGCGGGAAACCACCAC ((((.((....)).)))), the folding enthalpy in series [1] is -35.4 kcal/mol. Moreover, the Tm in series [2] was 51.5 °C.
For GTGGCGGGAAACCGCTGC (..((((....))))..) the same measures were -15.4 kcal/mol and 47.9 °C.
For GTGGCGGGAAACTGCCAC (((((.(....).))))) the same measures were -54.1 kcal/mol and 60.7 °C.
For GTGGCGGGAAACTGCCGC (.(((.(....).))).) the same measures were -22.2 kcal/mol and 53.5 °C.
As to GTGGCTCGAAAGAGACAC (((.(((....))).))), the folding enthalpy in series [1] was -40.1 kcal/mol. In addition, the Tm in series [2] came out at 68.9 °C.
Take GTGGCTCGAAAGAGCAC (((.(((....)))))): in series [1], the folding enthalpy is -11.8 kcal/mol. Moreover, the Tm in series [2] was 51.2 °C.
For GTGGCTGGAAACAACCAC ((((.((....)).)))) the same measures were -34.4 kcal/mol and 45.8 °C.
For GTGGGACGAAAGTCTCAC (((.(((....))).))) the same measures were -36 kcal/mol and 60 °C.
For GTGGGAGAAATCCCAC ((((((....)))))) the same measures were -28.3 kcal/mol and 58.8 °C.
Regarding GTGGGAGCGAAAGCTCAC (((..(((....)))))), the folding enthalpy in series [1] was -19.2 kcal/mol. Moreover, in series [2], the Tm was 62.9 °C.
As to GTGGGAGGAAACCCCCAC (((((.(....).))))), the folding enthalpy in series [1] is -38.8 kcal/mol. Further, the Tm in series [2] turned out to be 50.3 °C.
For GTGGGAGGAAACTCCCGC (.(((((....))))).) the same measures were -33.4 kcal/mol and 56.7 °C.
